Data as given in ChEMBL document CHEMBL3044971, “Dialkoxybenzene and dialkoxyallylbenzene feeding and oviposition deterrents against the cabbage looper, Trichoplusia ni: potential insect behavior control agents” (J Agric Food Chem, 2010).

Assays:
Trichoplusia ni [1] = experiment: Feeding deterrent activity against freshly molted third-instar larval stage of Trichoplusia ni (cabbage looper) in compound pretreated cabbage leaves at 50 ug/cm2 after 3 to 5 hr by leaf disk choice bioassay; type: functional
How it was run: (§1)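 Leaf-disk choice test on greenhouse cabbage (Stonehead) leaves from 5-6-week plants. Freshly molted third-instar T. ni from a diet-reared colony (>50 generations) were starved 4-5 h. One disk had 10 μL test solution painted on each side, the other carrier solvent only. There were 25 larvae per treatment. Run ended at ~50% control disk eaten (3-5 h). Deterrence = (C−T)/(C+T)×100 from consumed areas.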

Trichoplusia ni [2] = details: in vivo, 24 h
Trichoplusia ni [3] = experiment: Oviposition deterrent activity against adult female Trichoplusia ni (cabbage looper) moths introduced along with male moths into oviposition cage containing compound pretreated cabbage leaves assessed as eggs laying on the leaf disks at 0.25% after 48 hr; type: functional
How it was run: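 Choice test: one male and one female moth were caged with a control and a treated cabbage leaf (~100-110 cm²). Each side was sprayed with 0.5 mL MeOH or methanolic test solution at 0.25%. Values are mean ± SE, N = 35-40.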

Trichoplusia ni [4] = experiment: Feeding deterrent activity against freshly molted third-instar larval stage of Trichoplusia ni (cabbage looper) in compound pretreated cabbage leaves after 3 to 5 hr by leaf disk choice bioassay; type: functional, organism-based; how it was run: as §1

| Compound | Activity (Trichoplusia ni [1]) | mortality (Trichoplusia ni [2]) | Activity (Trichoplusia ni [3]) | DC50 (Trichoplusia ni [4]) |
| --- | --- | --- | --- | --- |
| C=CCc1cccc(OCCCC)c1OCCC(C)C | 22% | 7% |  |  |
| C=CCOc1ccc(CC=C)cc1OC [ALLYLEUGENOL] | 86% | 18% | 16% | 15 microg/cm2 |
| C=CCOc1c(CC=C)cccc1OCCC | 22% | 7% |  |  |
| C=CCOc1ccc(OC)cc1 [1-allyloxy-4-methoxybenzene] | 62% | 6% | 13% | 30 microg/cm2 |
| C=CCc1cccc(OCCC(C)C)c1OC | 100% | 17% | 32% | 15.5 microg/cm2 |
| C=CCc1cc(OCCC(C)C)ccc1OC | 68% | 17% | 37% | 19 microg/cm2 |
| C=CCc1cccc(OCC)c1OCCC | 31% | 47% |  |  |
| C=CCc1cc(OCCC(C)C)ccc1OCCCC | 23% |  | -14% |  |
| C=CCOc1ccc(OCCC)cc1CC=C | 29% |  |  |  |
| C=CCc1cccc(OCCC)c1OCCCC | 6% | 1% |  |  |
| C=CCOc1ccc(OCC)cc1 [1-allyloxy-4-ethoxybenzene] | 73% |  | 17% | 30 microg/cm2 |
| C=CCOc1ccc(OCCC(C)C)cc1 [1-allyloxy-4-isopentoxybenzene] |  |  | -25% |  |
| C=CCc1cc(OCC)ccc1OCC | 66% | 3.3% | 64% | 22 microg/cm2 |
| C=CCc1cccc(OCCC(C)C)c1OCCCC | 6% | 1% |  |  |
| C=CCc1ccc(O)c(OC)c1 [EUGENOL] | 44% | 30% |  | 56 microg/cm2 |
| C=CCc1cc(OC)ccc1OCC | 66% | 3.3% | 64% | 22 microg/cm2 |
| C=CCOc1c(CC=C)cccc1OCCC(C)C | 22% | 7% |  |  |
| C=CCc1cc(OCCCC)ccc1OCCC | 65% | 17% | 21% | 33 microg/cm2 |
| C=CCc1cc(OCCC(C)C)ccc1O | 51% | 3.3% | 51% | 57 microg/cm2 |
| C=CCc1cc(OC)ccc1OCCC | 92% | 6.4% | 7% | 9.4 microg/cm2 |
| C=CCc1cccc(OCCCC)c1OCCC | 31% | 47% |  |  |

| Compound | Activity (Trichoplusia ni [1]) | mortality (Trichoplusia ni [2]) | Activity (Trichoplusia ni [3]) | DC50 (Trichoplusia ni [4]) |
| --- | --- | --- | --- | --- |
| C=CCc1cc(OCCCC)ccc1OC | 68% | 17% | 37% | 19 microg/cm2 |
| C=CCc1cccc(OCCC(C)C)c1OCC | 100% | 27% | 31% | 20 microg/cm2 |
| C=CCc1cccc(OCCC)c1OCCC(C)C | 22% | 7% |  |  |
| C=CCc1ccc(OCC)c(OC)c1 [ETHYLEUGENOL] | 51% | 35% | 18% | 50 microg/cm2 |
| C=CCOc1ccccc1OCCC(C)C |  |  | 26% |  |
| C=CCc1cccc(OCCCC)c1O | 100% | 17% | 7% | 20.6 microg/cm2 |
| C=CCc1cccc(OC)c1OCC | 100% | 27% | 31% | 20 microg/cm2 |
| CCCOc1cccc(OCCC(C)C)c1 [3-PROPOXY-1-ISOPENTOXYBENZENE] | 97% | 10% | 9% | 17 microg/cm2 |
| C=CCc1cccc(OC)c1OCCCC | 6% | 1% |  |  |
| C=CCc1cccc(OCC)c1O | 100% | 17% | 7% | 20.6 microg/cm2 |
| C=CCc1cccc(OC)c1O | 100% | 17% | 7% | 20.6 microg/cm2 |
| C=CCOc1cccc(OCC=C)c1 | 97% | 13% | 26% | 20 microg/cm2 |
| CCCCOc1ccccc1OCCC [1-propoxy-2-butoxybenzene] | 98% | 19% | 37% | 21 microg/cm2 |
| C=CCc1cc(OCCC)ccc1OCCC(C)C | 83% | 27% | 20% | 15 microg/cm2 |
| C=CCc1cc(OCCC(C)C)ccc1OCC | 66% | 3.3% | 64% | 22 microg/cm2 |
| C=CCc1cccc(OCCCC)c1OCCCC | 6% | 1% |  |  |
| C=CCc1cc(OC)ccc1O | 51% | 3.3% | 51% | 57 microg/cm2 |
| C=CCc1cccc(OCCC(C)C)c1OCCC | 31% | 47% |  |  |
| C=CCc1c(OC)cccc1OCCC | 100% |  | 17% | 14 microg/cm2 |
| C=CCc1cccc(OCCC(C)C)c1OCCC(C)C | 22% | 7% |  |  |
| C=CCOc1ccc(OCC)cc1CC=C | 29% |  |  |  |

| Compound | Activity (Trichoplusia ni [1]) | mortality (Trichoplusia ni [2]) | Activity (Trichoplusia ni [3]) | DC50 (Trichoplusia ni [4]) |
| --- | --- | --- | --- | --- |
| C=CCOc1ccc(OCCCC)cc1CC=C | 29% |  |  |  |
| C=CCOc1c(CC=C)cccc1OC | 22% | 7% |  |  |
| C=CCc1cc(OCCCC)ccc1OCCCC | 23% |  | -14% |  |
| C=CCOc1ccc(OC)cc1CC=C | 29% |  |  |  |
| C=CCOc1ccc(OCCC(C)C)cc1CC=C | 29% |  |  |  |
| C=CCc1cc(OCCC)ccc1OCCCC | 23% |  | -14% |  |
| C=CCc1cc(OC)ccc1OCCCC | 23% |  | -14% |  |
| C=CCc1cccc(OCC)c1OCCCC | 6% | 1% |  |  |
| C=CCc1cccc(OCC)c1OCCC(C)C | 22% | 7% |  |  |
| C=CCOc1ccc(OCCC)cc1 [1-allyloxy-4-propoxybenzene] | 100% |  | 21% | 0.5 microg/cm2 |
| C=CCOc1cccc(O)c1 [3-(ALLYLOXY)PHENOL] | 36% |  | 5% |  |
| C=CCc1cccc(OC)c1OCCC | 31% | 47% |  |  |
| C=CCc1cccc(OCCC)c1OCCC | 31% | 47% |  |  |
| C=CCOc1c(CC=C)cccc1OCC | 22% | 7% |  |  |
| C=CCOc1c(CC=C)cccc1OCCCC | 22% | 7% |  |  |
| C=CCc1cc(OCC)ccc1OCCCC | 23% |  | -14% |  |
| C=CCc1cccc(OC)c1OCCC(C)C | 22% | 7% |  |  |
| C=CCc1ccc(OC)c(OC)c1 [METHYLEUGENOL] | 64% |  | -22% | 26 microg/cm2 |
| C=CCOc1cccc(OCCC(C)C)c1 |  |  | 10% |  |
